EBI2 antag: antagonists of human EBI2 receptor; P32249; EBI2 beta-arrestin recruitment, luminescence, 7a,25-OHC stimulated; inhibition, % at 5 µM; hit rate 0.81% among 360,000; in the data active = inhibition above about 38%;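 also: enzyme fragment complementation signal reports receptor beta-arrestin coupling in cells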
CXCR6 block: inhibitors of human CXCR6 receptor. O00574. CHO-K1 PathHunter CXCR6 beta-arrestin, luminescence. inhibition, % at 20 µM. hit rate 0.36% among 360,000; in the data active = inhibition above about 34%, passing the limit was not always enough;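 also: antagonist mode with CXCL16 agonist at 10 nM final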
Target sequence (O00574 whole entry, looked up): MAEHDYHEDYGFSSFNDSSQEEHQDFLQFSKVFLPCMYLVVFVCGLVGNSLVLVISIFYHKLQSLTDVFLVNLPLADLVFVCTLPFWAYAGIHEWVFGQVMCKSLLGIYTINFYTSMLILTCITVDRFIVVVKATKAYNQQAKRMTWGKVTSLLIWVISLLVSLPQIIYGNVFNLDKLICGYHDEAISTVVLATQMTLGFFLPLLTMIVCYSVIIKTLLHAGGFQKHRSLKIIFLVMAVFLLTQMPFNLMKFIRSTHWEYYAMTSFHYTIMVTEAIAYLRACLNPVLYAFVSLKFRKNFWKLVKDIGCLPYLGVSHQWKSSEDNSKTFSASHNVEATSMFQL
APJ ag: agonists of human APJ apelin receptor. P35414. activation, % at 20 µM. CHO-K1 APJ PathHunter beta-arrestin, luminescence; 0% DMSO wells, 100% apelin. hit rate 0.11% among 330,000;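 active = activation more than six SD over the plate average, tested at 20 µM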
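Incubation: overnight seeding, 90 min compound at 25 °C, 1 h detection; test system: PathHunter CHO-K1 APJ (AGTRL-1) beta-arrestin reporter cells; amount: 1000 cells/well; doses: one dose, 20 µM compound, 1% DMSO; measured by: beta-gal luminescence; measure: agonist-driven arrestin binding to APJ; benchmarks: negative DMSO alone, positive Apelin-13 at 10 nM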
CCR6 antagonist: CCR6 (human) receptor antagonism; inhibition, % at 20 µM; hit rate 0.49% among 340,000; P51684; CHO-K1 CCR6 PathHunter beta-arrestin, luminescence, CCL20-stimulated;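 active = compounds whose inhibition of the agonist-driven luminescence signal at 20 µM reaches about 50%, limit read from the data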;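 also: cells stimulated with CCL20 at 14 nM final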
APJ antag: antagonists of human APJ apelin receptor; AID 2521; CHO-K1 APJ beta-arrestin complementation, luminescence; P35414; hit rate 0.32% among 330,000; inhibition, % at 20 µM;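 active = inhibition above about 40% at 20 µM, limit read from the data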;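 also: cells challenged with 10 nM apelin-13 agonist together with compound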
EBI2 conf: EBI2 (human) antagonism, single concentration confirmation | shares compounds with EBI2 antag | EBI2 beta-arrestin luminescence, 7a,25-OHC antagonism | inhibition, % at 5 µM | hit rate 29% among 2,400 | AID 651997;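 active = inhibition of at least 50%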
EBI2 ag: activates EBI2, counter-screen for EBI2 antagonists; EBI2-expressing cells, agonist mode, luminescence, 60 min; 0% vehicle, 100% 7α,25-dihydroxycholesterol control; shares compounds with EBI2 antag; activation, % at 5 µM; AID 652000; 2,400 tested, under 10 active;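 active = activation of at least 50%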
bGal cs: beta-galactosidase inhibition counter-screen | AID 652176 | inhibition, % at 5 µM | purified beta-galactosidase, luminescent Galacton Star, 15 min | shares compounds with EBI2 antag | hit rate 1% among 2,400;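 active = replicate-average signal at least 3 plate SD below neutral wells, shown as high inhibition, flagging enzyme-inhibiting false positives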;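 also: higher means stronger loss of beta-gal luminescence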
A number is an active result; n = inactive; x = not tested or not shown. In the library only some 1.5% were active in any assay of this set; here they are far more common.

SMILES	EBI2 antag	CXCR6 block	APJ ag	CCR6 antagonist	APJ antag	EBI2 conf	EBI2 ag	bGal cs
CC(C)CNc1nnnc2c1sc1nc(N3CCOCC3)c3c(c12)CC(C)(C)SC3	n	n	n	n	n	x	x	x
CC(=O)Nc1cc(-c2ccc(N(C)C)cc2)cn2c(-c3ccc(F)cc3)cnc12	53.8	n	x	x	x	53.6	n	n
Cc1nn(-c2nc3ccccc3s2)c(N)c1-c1ccc(Cl)cc1	54	n	n	n	n	53	n	n
COc1ccc(N(CC(=O)NCCSc2ccccc2)S(=O)(=O)c2ccccc2)cc1	88	n	n	n	n	59	n	n
O=c1cc(CSc2ccc(Cl)cc2)nc(-c2ccccc2)[nH]1	n	n	n	n	n	x	x	x
CCOc1cc(/C=N/NC(=O)c2nnn(-c3nonc3N)c2C)ccc1OCc1ccc(C)cc1	54.0	n	x	x	x	51.0	n	n
Cc1cccc2c1ncc1c(=O)n(-c3ccccc3)[nH]c12	n	n	n	n	n	x	x	x
O=C1C=C(c2ccc3[nH]ccc3c2)C[C@@H](c2ccc(Cl)cc2)C1	63.6	n	n	n	n	n	n	n
CCOC(=O)N1CCN(C(=O)/C=C/c2ccc3c(c2)OCO3)CC1	59	n	n	n	n	61	n	n
Cc1ccc(/C=C/C(=O)c2ccc(N3CCOCC3)cc2)s1	64.8	n	n	n	n	n	n	n
COc1cccc(SCC2(O)CCN(C(=O)c3ccc(Cl)cc3)CC2)c1	55.2	n	n	n	n	n	n	n
CCOc1ccc(N(CC(=O)NCCc2ccccc2)S(=O)(=O)c2ccccc2)cc1	n	n	n	n	n	x	x	x
O=[N+]([O-])c1ccc(-c2cnc(SC(c3ccccc3)c3ccccc3)[nH]2)cc1	49.0	n	n	n	n	n	n	n
COc1ccc(S(=O)(=O)N2CCOCC2)cc1NC(=O)C1CCCN1C(=O)c1cccs1 (centres undefined)	n	n	n	n	n	x	x	x
CSCCC(c1nnnn1C1CCCCC1)N1CCN(C/C=C/c2ccccc2)CC1 (centres undefined)	n	n	x	x	x	x	x	x
O=C(/C=C1\C(=O)Nc2ccccc21)/C=C1\C(=O)Nc2ccccc21	40.8	n	x	n	x	n	n	n
O=C(NCc1ccc(Cl)cc1)C1CCC(CNc2c(N3CCCCC3)c(=O)c2=O)CC1 (centres undefined)	49.7	n	n	n	n	n	n	n
CC(=O)N1CCN(c2nnc(-c3ccccc3)c3ccccc23)CC1	n	n	n	n	n	x	x	x
O=[N+]([O-])c1ccc(NN=Cc2cc(Br)ccc2O)nc1	58.9	n	x	66.7	x	n	n	n
O=C(Nc1ccc(Oc2ccccc2)nc1)C1CCCCN1Cc1cccc(OCCO)c1 (centres undefined)	63	n	n	n	n	58	n	n
COc1ccccc1N(CC(=O)NCCSc1ccccc1)S(=O)(=O)c1ccccc1	50	n	n	n	n	n	n	n
COc1ccccc1OCCNC(=O)c1ccc(C)c(S(=O)(=O)N2CCOCC2)c1	n	n	n	n	n	x	x	x
O=C(CSc1ccc(Cl)cc1)N1CCN(c2c(Cl)cccc2[N+](=O)[O-])CC1	94	n	n	n	n	86	n	n
CCn1ncc(S(=O)(=O)Nc2cccnc2)c1C	n	n	n	n	n	x	x	x
O=C(Nc1cccc(-c2csc(Nc3cccc(C(F)(F)F)c3)n2)c1)c1cc([N+](=O)[O-])cc(C(F)(F)F)c1	47	n	n	n	n	n	n	n
SMILES	EBI2 antag	CXCR6 block	APJ ag	CCR6 antagonist	APJ antag	EBI2 conf	EBI2 ag	bGal cs
CCn1cc(C(=O)NN)c(=O)c2cc(F)c(N3CCCCC3)cc21	n	n	n	n	n	x	x	x
NC(=O)CSc1nnc(Cc2csc(Nc3ccc(F)cc3)n2)n1Cc1ccccc1	63	n	n	n	n	n	n	n
COc1cc(C(C#N)N2N=C(c3ccccc3)CC2c2ccccc2)ccc1O (centres undefined)	n	n	n	n	n	x	x	x
COc1cccc(N(CC(=O)NCCSc2ccc(Cl)cc2)S(C)(=O)=O)c1	87.1	n	n	n	n	68.8	n	n
O=C(N/N=C/c1cccc([N+](=O)[O-])c1)c1cccc2cc[nH]c12	n	n	n	n	n	x	x	x
COc1ccc(C)cc1NC(=O)COC(=O)C1CCN(C(=O)c2ccc(Cl)cc2)CC1	n	n	n	n	n	x	x	x
COc1ccc(/C=C/C(=O)OCC(=O)NC2CCCC2)cc1OC	n	n	n	n	n	x	x	x
O=C(O)c1ccccc1NC(c1ccccc1)c1ccc(Cl)cc1 (centres undefined)	n	n	n	n	n	x	x	x
COc1ccc2cc(C(=O)/C=C/c3cc(OC)c(O)c(OC)c3)ccc2c1	n	n	n	n	n	x	x	x
COc1ccc(N(CC(=O)NCCSCc2ccc(C)cc2)S(=O)(=O)c2ccccc2)cc1	73	n	n	n	n	n	n	n
O=C(NCCc1ccccc1)C1CCC(Cn2c(=O)c3ccccc3n(Cc3cccc(Cl)c3)c2=O)CC1 (centres undefined)	n	n	n	n	n	x	x	x
COCCCNC(=S)NNC(=O)c1ccc(S(=O)(=O)N2CCC(C)CC2)cc1	n	n	n	n	n	x	x	x
Cc1cc(N/N=C/c2ccc(O)cc2O)nc(-c2ccccc2O)n1	n	n	x	n	x	x	x	x
CC(C(=O)N1CCc2ccccc21)N1CCN(Cc2ccc(Cl)cc2)CC1 (centres undefined)	n	n	n	n	n	x	x	x
CCOC(=O)c1ccc(-n2cnc(-c3ccc([N+](=O)[O-])cc3)c2)cc1	49.9	n	x	x	x	n	n	n
O=C(/C=C/c1ccc(F)cc1)N1CCCN(C(=O)/C=C/c2ccc(F)cc2)CC1	85.0	n	n	n	n	72.9	n	n
COc1ccc(N(CC(=O)NCCSc2ccccn2)S(=O)(=O)c2ccccc2)c(OC)c1	n	n	n	n	n	x	x	x
CCOc1ccc(NC(=S)Nc2cc(OC)c(Cl)cc2OC)cc1	65.0	n	n	n	n	n	n	n
O=C(CCN1C(=O)/C(=C/c2ccccc2Cl)SC1=S)NNC(=O)c1cccnc1	n	n	n	n	n	x	x	x
COc1ccccc1N(CC(=O)NCCSc1ccccc1)S(C)(=O)=O	n	n	n	n	n	x	x	x
O=C1C=C(c2ccc3ncccc3c2)C[C@@H](c2ccc(Cl)cc2)C1	87.1	n	n	n	n	75.3	n	n
